Structures are written as SMILES.

The nature of the series: Toxicity liver stage against HepG2, at 10uM. Format: cell-based. Also noted: test concentration 10 uM, cell line HepG2-A16-CD81EGFP. Conditions: human, HepG2-A16-CD81EGFP cells; read-out: INHIBITION
The method, boiled down: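 Uninfected HepG2-A16-CD81EGFP cells, 3 × 10^3 per well, 1536-well, plated on prespotted compound at 10 μM final, parasite-free screening media added to match infected plates; puromycin 10 μM positive, DMSO 0.5% negative; run in parallel with 48 h PbLuc assay at 37 °C, 5% CO2; viability by CellTiter-Glo luminescence, normalized to controls.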
For `CCN(CC)S(=O)(=O)c1ccc(CCC(=O)NCc2cc(C)on2)cc1`, the cytotoxicity at 10 µM was -3.09%. The figure for `Cc1cc(C(=O)N2CCOC[C@H](Oc3cnccn3)C2)c(C(F)(F)F)o1` is -1.13%; for `Cc1ccc(Nc2cc(N3CCN(S(C)(=O)=O)CC3)nc(C)n2)cc1` it is 6.91%; for `O=C(NCCCc1ccco1)c1cnc(N2CCOCC2)nc1` it is 11%. With `COCCn1ccc2ccc(C(=O)O)cc21`, the cytotoxicity at 10 µM was -9.13%.

In the case of `O=C(C1CC(=O)N(c2n[nH]c3cc(Br)ccc23)C1)N1CCCC1` (configuration not stated), the cytotoxicity at 10 µM was -11.2%. Next, `O=C(NCCC(O)c1cccs1)c1ccc(Br)o1` (configuration not stated): -15.2%.

On to `Cn1nnc2c(N3CC(C(=O)NCCC4=CCCCC4)C3)ncnc21`, for which the cytotoxicity at 10 µM came to 8.41%. The figure for `O=C1CCC2(CCCN(C(=O)Cc3cccs3)C2)N1` (configuration not stated) is 3.76%; for `CN(C)C(=O)CN1CCC2(CCN(C(=O)N(C)C)CC2)C1=O` it is 0.611%. The figure for `CN(Cc1cccnc1)C1CC2(CCN(C(=O)c3cscn3)CC2)C1` is 1.02%; for `Cn1c(C(=O)NC2CCCC2)nc2c1CCN(Cc1ccccc1)C2` it is 10.3%.

Turning to `O=c1cc(CN2CCCC2)nc2n1CCCN(Cc1ccoc1)C2`, the cytotoxicity at 10 µM was -123%. On to `CC(NC(=O)OC(C)(C)C)c1nnc(S(=O)(=O)Cc2ccc(Cl)cc2)o1` (configuration not stated), for which the cytotoxicity at 10 µM is -8.92%. On to `CCOc1c(Cl)cc(Cl)cc1CNCCCn1ccnc1`, for which the cytotoxicity at 10 µM is -1.32%.

Regarding `Cc1c(C(=O)O)nnn1Cc1cccc(C(F)(F)F)c1`, the cytotoxicity at 10 µM was -2.93%. Next, `Cc1ccc(Sc2ccc(N3CCCC(C(=O)O)C3)nn2)cc1` (configuration not stated): -8.71%. The figure for `CC(C)Sc1nnc(CCNC(=O)OC(C)(C)C)o1` is 14.3%; for `CC(=O)NCCN1CCC(c2cccs2)CC1` it is -22.6%. Next, `CCNC(=O)c1nnn(Cc2ccccc2)c1OC`: 4.62%; `COc1ccc(C(C)N(C)Cc2c(C(C)(C)C)[nH]c3ncccc23)cc1` (configuration not stated): -0.0612%. In the case of `CC(=O)NC1Cc2ccc(S(=O)(=O)NCCNc3ccccn3)cc2C1` (configuration not stated), the cytotoxicity at 10 µM was determined as 0.126%. The figure for `CC(C)c1ccc(CN[C@@H]2COC[C@H]2c2ccc(F)cc2)cc1` is -7.52%. The figure for `CN(C)c1ccc(CC2CCN(c3cnccn3)CC2)nn1` is 2.29%; for `CC(C)OC(=O)[C@@H]1CCN(C(=O)c2ccccn2)[C@@H]1c1ccc(F)cc1` it is 4.81%. Next, `Cc1n[nH]c(C)c1CCC(=O)N[C@@H]1CCC[C@@H](Oc2ccccc2)[C@@H]1O`: 3.01%; `CN1CCN(C(=O)C2CCN(c3cccnn3)C2)CC1` (configuration not stated): -32.4%; `CC(C)N(Cc1ccccc1)C(=O)c1cc(C2CCCN2C)ccn1` (configuration not stated): -18.7%.

For `Cc1nnc2n1CCN(C(=O)c1ccc(Cn3cccc3)cc1)C2`, the cytotoxicity at 10 µM is -2.4%. The figure for `CCOc1ccccc1CCNC(=O)NCC(O)c1ccsc1` (configuration not stated) is -2.23%; for `COCCCNC(=O)Nc1c(C)cccc1C(C)C` it is 2.66%. Next, `CNS(=O)(=O)CC(=O)NCc1cc2c(s1)CCC(C)(C)C2`: 3.15%; `CC(C)CN(C(=O)Nc1cccnc1)C1CC1`: -11.3%; `CCN(CCNC(=O)Nc1nnc(C)s1)C(=O)OC(C)(C)C`: -9.41%. The figure for `O=C1CCCN1CCN1CCCCC1Cn1cncn1` (configuration not stated) is -0.225%. `O=C(O)c1csc(S(=O)(=O)N2CCN(Cc3ccc(Cl)cc3)CC2)c1`: the cytotoxicity at 10 µM was 4%. The figure for `Cc1cc(C(=O)NC(C)CC(=O)c2cccs2)n(C)n1` (configuration not stated) is -0.0944%; for `COc1ncccc1CNCc1c(C(C)C)nn(C)c1N(C)C` it is -5.91%; for `COc1ccc(C(C)NC(=O)Nc2nnc(C)s2)c(OC)c1` (configuration not stated) it is 9.12%. Next, `COC(=O)N1CCC(NC(=O)Cn2cc(C)c3ccccc32)CC1`: -2.37%; `CN(Cc1ccc(Cl)s1)C(=O)COc1cccc(C(N)=O)c1`: -2.83%. Next, `Cc1noc(CN(CCc2cccs2)Cc2cccc(C#N)c2)n1`: 2.27%; `COCCOCC(=O)Nc1cc(C)ccc1F`: 3.91%. Regarding `CC(C)c1ccc(C(=O)N2CCOCC2CC(=O)c2ccco2)cn1` (configuration not stated), the cytotoxicity at 10 µM is 6.93%.

Regarding `CC(C)NC(=O)c1nnn(-c2cccc(F)c2)c1C1CC1`, the cytotoxicity at 10 µM was -0.0198%.

Turning to `Cc1cc(C)c(C(=O)N2CCOC(c3cccs3)C2)c(=O)[nH]1` (configuration not stated), the cytotoxicity at 10 µM is -1.29%. For `Cn1c(SCC(O)COCc2ccc(Cl)cc2)nnc1C1CC1` (configuration not stated), the cytotoxicity at 10 µM came to 14%. Next, `Cc1ccc(N2CCCC(NC(=O)CCc3ccccn3)C2=O)cc1` (configuration not stated): -2.16%; `O=C(NCCc1cccs1)N1CCCC1CCCO` (configuration not stated): 5.82%; `CS(=O)(=O)CCCSc1n[nH]c(-c2ccc3c(c2)CCC3)n1`: -0.0422%. The figure for `O=c1[nH]nc2n1CCN(S(=O)(=O)c1ccccc1Cl)C2` is 3.61%; for `O=C(CC(F)(F)F)NCC(O)c1ccc2ccccc2c1` (configuration not stated) it is -4.06%; for `O=C(NCCNc1cnccn1)NCC1CCS(=O)(=O)C1` (configuration not stated) it is -1.68%. `COc1ccc(C(=O)CCc2nc(C3CC3)no2)cc1F`: the cytotoxicity at 10 µM was -2.89%. With `CC(=O)N1CCCN(C(C)c2ccc(Br)cc2)CC1` (configuration not stated), the cytotoxicity at 10 µM came to 7.89%. On to `CN1CC(C(=O)NCc2ccc(Br)cc2F)CC1=O` (configuration not stated), for which the cytotoxicity at 10 µM was 9.01%. As to `Cc1ccn(-c2ccc(NCc3ccccc3F)nn2)n1`, the cytotoxicity at 10 µM was found to be 3.66%. As for `Cc1cnc(CNc2c(F)cccc2-n2cccn2)o1`, the cytotoxicity at 10 µM amounted to 15.6%.

On to `c1cnc(N2CCOCC3(CCN(c4cnccn4)CC3)C2)nc1`, for which the cytotoxicity at 10 µM is -103%. The figure for `COCC(=O)N1CCN(CC2CC2)c2ncccc2C1` is -100%; for `COc1ccccc1OC1CCN(c2nc(N)nc3[nH]cnc23)CC1` it is 2.94%; for `Cc1cc(N(C)Cc2ncc[nH]2)nc(-c2cccnc2)n1` it is 4.37%.

Consider `O=C(c1ccccc1)C1CCN(C(=O)CC2COCCN2)CC1` (configuration not stated), for which the cytotoxicity at 10 µM was -163%. The figure for `Cc1cc(C)n(CC2(CNC(=O)C(c3ccc(F)cc3)N(C)C)CC2)n1` (configuration not stated) is 0.438%. The figure for `O=c1n(CC2CCCCO2)nc(CC2CCNCC2)n1-c1ccccc1` (configuration not stated) is -6.66%; for `COc1cccc(F)c1-c1nc2c([nH]1)c(C1CC1)nn2C` it is 0.271%; for `COc1ccc(-n2nc(C(C)C)nc2Cn2cncn2)cc1` it is 4.22%.

For `CCOc1cccc(C(=O)N2CCCn3nc(CCC(=O)O)cc3C2)c1`, the cytotoxicity at 10 µM is -3.43%. Next, `CN1CCN(C(=O)c2ccc3c(c2)nc(N2CCOCC2)n3C)CC1=O`: 1.22%; `CC(=O)N[C@@H]1CN(Cc2nccn2C)C[C@H]1c1ccc(C)cc1`: 14.1%; `CC(C)c1noc(-c2ccc(NCc3noc(C(C)C)n3)nc2)n1`: -6.49%. The figure for `CCc1ccc(CNC(=O)CCc2nnc(-c3ccc(C)s3)o2)nc1` is -3.65%.

As to `COc1cccc(CN(C)Cc2nc3cc(C)ccc3[nH]2)c1O`, the cytotoxicity at 10 µM was 2.74%.

`NC(=O)COc1ccc(C(=O)N2CCCC(n3ccnc3)C2)cc1` (configuration not stated): the cytotoxicity at 10 µM was -13%.

Regarding `COc1cccc2cc(CNCc3ccnc(N4CCCCC4)c3)oc12`, the cytotoxicity at 10 µM is -0.381%.

For `COc1cccc(OCC(=O)NS(=O)(=O)c2cccnc2)c1`, the cytotoxicity at 10 µM is -12.1%. The figure for `Cn1ncc2c(=O)[nH]c(CN3CCCC3c3ccsc3)nc21` (configuration not stated) is -18%; for `Cc1nc(C)n(C2CCCN(C(=O)c3sccc3C)C2)n1` (configuration not stated) it is -8.93%; for `CCc1noc(CN2CCC(c3ccnn3CCO)CC2)n1` it is -11%. The figure for `CCc1nc(CN2CCCN(C(=O)CC(F)(F)F)CC2)cs1` is -18.9%. Next, `Cc1csc(N2CCCN(C(=O)c3c(C)noc3C)CC2)n1`: -10.6%.

`Cc1cc(OCC(=O)N2CCCC(c3nccs3)C2)no1` (configuration not stated): the cytotoxicity at 10 µM was 0.953%. Next, `CC(C(=O)N1CCOCC1)n1cncn1` (configuration not stated): -1.45%; `Cc1nccc(C(=O)NC(COCC(C)C)c2ccco2)n1` (configuration not stated): -10.7%. The figure for `Cc1csc(C2CCCCN2C(=O)c2cc(Cl)c[nH]2)n1` (configuration not stated) is -6.73%; for `CCc1nnc(CNC2CCc3nc(C(C)C)nn3C2)o1` (configuration not stated) it is -20.6%; for `Cc1cnn(CCC(=O)N2CCCC(c3ccn[nH]3)C2)c1` (configuration not stated) it is -8.25%. Next, `Cc1ccc(CCC(=O)N2CCCC(n3cncn3)C2)c(C)c1` (configuration not stated): 1.8%; `Cc1noc(C(C)C)c1C(=O)NCCCOC(C)C`: -9.83%. Regarding `Cc1ccc(CN2CCCC3(CCC(=O)N3)CC2)s1` (configuration not stated), the cytotoxicity at 10 µM is -5.84%. Next, `O=C(C[C@@H]1COC[C@H]2CN(C(=O)c3cccnc3)C[C@@H]12)N1CCCC1`: -118%; `CN(C)CCO[C@H]1CN(C(=O)c2cccs2)[C@@H]2COC[C@H]12`: -3.83%. Next, `O=C(c1cnccn1)N1CCCC2(CCN(Cc3cccnc3)C2)C1` (configuration not stated): -129%; `COc1ccc(CN2C[C@H]3CN(c4cncnc4)C(=O)[C@H]3C2)cc1`: 4.74%; `CCN1CC[C@@]2(C(=O)N3CCOCC3)CCN(C(=O)NC)CC[C@@H]12`: -12.7%. Next, `Cc1cccc(CN2C(=O)CC[C@H]3[C@@H]2CCN3CC(=O)N(C)C)n1`: -71.7%; `CCCS(=O)(=O)N1C[C@@H]2C[C@H](C(=O)N3CCOCC3)[C@H](C1)O2`: -1.95%.
